Several values for one entry are separate records, joined by “and”; a condition that tells them apart may be missing. Equal entries are not always repeated. Where two headings read alike, the source gives them in different places. Values belong to the molecule of their own block, whether it stands above or below them.
Key:
[1] = Semimechanistic population PK model; type: in vivo, human; conditions: for Absorption lag time / CLint to form M2 in liver / CLint to form M20 in liver / Central volume / Fraction of Fa absorbed via transit compartment / Fraction of dose entering gut compartment, Fa / MTT / Maximum rate of absorption, ka,max / Peripheral volume / Rate constant for formation of M2 from gut / Rate constant for formation of M20 from gut / Zero-order absorption duration / Diarrhea effect on Fa / Km / CLint of M2 in liver / CLint of M20 in liver: final population model; for Km: Km for saturable absorption
[2] = type: in vivo, human; conditions: geometric mean (%CV)
Procedure, shortened: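 Semimechanistic nonlinear mixed-effect population PK model with gut and hepatic CYP3A metabolism and a well-stirred liver model. Individual post hoc parameters simulated single oral doses (200 mg; cycle 1 day 1 starting 150 or 200 mg). Parent AUC0−∞ = Dose×F/CL. […] Cmax was taken from predicted profiles. Results are geometric mean (%CV).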

[3] = Noncompartmental analysis of absolute bioavailability study JPBS; type: in vivo, human
[4] = Simulated Day 1 and steady-state exposures in MONARCH 2; type: in vivo, human; conditions: MONARCH 2 and MONARCH 3, simulated exposures
Procedure, shortened: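 Breast cancer patients on endocrine therapy were grouped as East Asian (Japanese, Korean, Taiwanese) or non-East Asian. Each patient's post hoc parameters came from a mechanistic NONMEM model, with dosage averaged over the study. Simulations covered cycle 1 day 1 after the starting dose (150 or 200 mg) and steady state after 56 days of 12-hourly dosing. Read-outs were geometric mean (%CV) Cmax, Cmin and dosing-interval AUC for parent, M2, M20 and total actives.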

[5] = cited from earlier work
[6] = cited from earlier work; remark: listed apart in the source
[7] = Healthy subjects, 200 mg single oral dose, N = 65
[8] = JPBL (patients), 150 mg single oral dose, N = 326
[9] = JPBL (patients), 200 mg single oral dose, N = 142
[10] = JPBN (patients), 200 mg single oral dose, N = 132
[11] = Patients, 200 mg single oral dose, N = 421
[12] = NCA (200 mg), JPBS healthy subjects N = 8, geometric mean (%CV)
[13] = coadministration with clarithromycin (CYP3A inhibitor)
[14] = coadministration with rifampicin (CYP3A inducer)

effect of body weight on abemaciclib exposure ([1]; adults): no clinically significant effect
difference in absorption parameters between the fasted state, a standard meal, and a high-fat meal ([1]; crossover food effect study): no significant difference
Absorption lag time ([1]; Bootstrap median (95% CI)): 1.76 (1.69–1.80) h
CLint to form M2 in liver ([1]; Bootstrap median (95% CI)): 235 (199–284) L/h
CLint to form M20 in liver ([1]; Bootstrap median (95% CI)): 700 (627–775) L/h
Central volume ([1]; Bootstrap median (95% CI)): 604 (563–635) L
Fraction of Fa absorbed via transit compartment ([1]; Bootstrap median (95% CI)): 0.479 (0.453–0.507)
Fraction of dose entering gut compartment, Fa ([1]; Bootstrap median (95% CI)): 0.882 (0.874–0.890)
MTT ([1]; Bootstrap median (95% CI)): 1.52 (1.43–1.62) h
Maximum rate of absorption, ka,max ([1]; Bootstrap median (95% CI)): 97.6 (85.0–111) µmol/h
Peripheral volume ([1]; Bootstrap median (95% CI)): 152 (132–184) L
Rate constant for formation of M2 from gut ([1]; Bootstrap median (95% CI)): 0.401 (0.366–0.432) /h
Rate constant for formation of M20 from gut ([1]; Bootstrap median (95% CI)): 0.306 (0.276–0.339) /h
Zero-order absorption duration ([1]; Bootstrap median (95% CI)): 3.04 (2.52–3.84) h
Diarrhea effect on Fa ([1]; Bootstrap median (95% CI), logit parameter): −0.0079 (−1.29, 2.65 × 10^−7)
Absorption lag time ([1]; Estimate (%SEE)): 1.74 h and 1.74 (0.538) h
CLint to form M2 in liver ([1]; Estimate (%SEE)): 280 (0.436) L/h
CLint to form M20 in liver ([1]; Estimate (%SEE)): 705 (0.421) L/h
Central volume ([1]; Estimate (%SEE)): 588 (2.81) L
Fraction of Fa absorbed via transit compartment ([1]; Estimate (%SEE)): 0.458 (0.336)
Fraction of dose entering gut compartment, Fa ([1]; Estimate (%SEE)): 0.868 (0.0583)
MTT ([1]; Estimate (%SEE)): 1.44 h and 1.44 (3.68) h
Maximum rate of absorption, ka,max ([1]; Estimate (%SEE)): 91.1 µmol/h and 91.1 (3.96) µmol/h
Peripheral volume ([1]; Estimate (%SEE)): 159 (0.421) L
Rate constant for formation of M2 from gut ([1]; Estimate (%SEE)): 0.361 (0.479) /h
Rate constant for formation of M20 from gut ([1]; Estimate (%SEE)): 0.284 (0.468) /h
Zero-order absorption duration ([1]; Estimate (%SEE)): 3.18 h and 3.18 (10.3) h
Diarrhea effect on Fa ([1]; Estimate (%SEE), on the logit parameter for Fa): −0.417 (7.99)
clearance ([1]; human, plasma, oral): 380 mL/min
Km ([1]; human, plasma, oral, Bootstrap median (95% CI)): 51.8 µM
Km ([1]; human, plasma, oral, Estimate (%SEE)): 52.7 µM
intrinsic ka (absorption rate constant) ([1]; in the absence of drug, metabolism-susceptible pathway): 1.73 h⁻¹
absorbed amount absorbed via the zero-order route ([1]; in vivo): 54.2%
dose either not absorbed or lost as other metabolites ([1]; in vivo): 13.2%
total administered dose absorbed either as abemaciclib, M2, or M20 ([1]; in vivo): 86.8%
typical total CLint of unbound abemaciclib that resulted in formation of M2 and M20 ([1]; in vivo): 985 L/h
amount that results in half maximal absorption rate ([1]; saturable absorption from final transit compartment): 27 mg
typical ka,max ([1]; saturable absorption from final transit compartment to liver): 46.2 mg/h
Hepatic clearance [2, 7]: 23.8 (30.3) L/h
Hepatic clearance [2, 8]: 25.1 (21) L/h
Hepatic clearance [2, 9]: 26 (25.7) L/h
Hepatic clearance [2, 10]: 24.3 (24.9) L/h
Hepatic clearance [2, 11]: 21.8 (39.8) L/h
Hepatic clearance [3, 12]: 24.0 (27) L/h
AUC(0-inf) ([3]; human, plasma, oral, 200 mg): 3730 ng·h/mL
Cmax ([3]; human, plasma, oral, 200 mg): 114 ng/mL
bioavailability ([3]; human, plasma, oral, 200 mg): 44.8%
effect of East Asian ethnicity on abemaciclib PK [4]: no effect
Structure (SMILES): CCN1CCN(Cc2ccc(Nc3ncc(F)c(-c4cc(F)c5nc(C)n(C(C)C)c5c4)n3)nc2)CC1 [Abemaciclib]
increase of abemaciclib AUC [5, 13]: 237%
increase of abemaciclib Cmax [5, 13]: 30%
reduction of abemaciclib area under the curve (AUC) [5, 14]: 95%
reduction of abemaciclib maximum plasma concentration (Cmax) [5, 14]: 92%
parent drug renally excreted [6]: 3%
mean terminal elimination half-life ([6]; in patients): approximately 24 hours
median time to maximum plasma concentration ([6]; phase I cancer patient population): approximately 8 hours

CLint of M2 in liver ([1]; Bootstrap median (95% CI)): 241 (218–271) L/h
CLint of M2 in liver ([1]; Estimate (%SEE)): 254 (2.06) L/h
AUC0−∞ [2, 7]: 1690 (39.9) ng·h/mL
Apparent hepatic clearance [2, 7]: 22.9 (28.4) L/h
Cmax [2, 7]: 28.8 (36.1) ng/mL
Half-life [2, 7]: 21.2 (25.8) h
AUC0−∞ [2, 8]: 1640 (70.2) ng·h/mL
Apparent hepatic clearance [2, 8]: 18.3 (49.9) L/h
Cmax [2, 8]: 33.6 (70.4) ng/mL
Half-life [2, 8]: 17.2 (65.1) h
AUC0−∞ [2, 9]: 1820 (72) ng·h/mL
Apparent hepatic clearance [2, 9]: 20.9 (48.1) L/h
Cmax [2, 9]: 40.2 (73.9) ng/mL
Half-life [2, 9]: 16 (73.6) h
AUC0−∞ [2, 10]: 1620 (55.0) ng·h/mL
Apparent hepatic clearance [2, 10]: 23.9 (35.3) L/h
Cmax [2, 10]: 26.9 (54.7) ng/mL
Half-life [2, 10]: 21.3 (73.5) h
AUC0−∞ [2, 11]: 1790 (71.6) ng·h/mL
Apparent hepatic clearance [2, 11]: 21.5 (54.3) L/h
Cmax [2, 11]: 30.3 (75.7) ng/mL
Half-life [2, 11]: 19.3 (65.4) h
AUC0−∞ [3, 12]: 1450 (19) ng·h/mL
Cmax [3, 12]: 31.7 (22) ng/mL
Half-life [3, 12]: 72.6 (23) h
Structure (SMILES): Cc1nc2c(F)cc(-c3nc(Nc4ccc(CN5CCNCC5)cn4)ncc3F)cc2n1C(C)C [M2]

CLint of M20 in liver ([1]; Bootstrap median (95% CI)): 454 (417–489) L/h
CLint of M20 in liver ([1]; Estimate (%SEE)): 431 (2.00) L/h
AUC0−∞ [2, 7]: 3450 (34.4) ng·h/mL
Apparent hepatic clearance [2, 7]: 23.9 (23.7) L/h
Cmax [2, 7]: 49.1 (32.5) ng/mL
Half-life [2, 7]: 20.3 (21.3) h
AUC0−∞ [2, 8]: 2870 (69.6) ng·h/mL
Apparent hepatic clearance [2, 8]: 22.5 (44.3) L/h
Cmax [2, 8]: 59.3 (78.7) ng/mL
Half-life [2, 8]: 14 (62.5) h
AUC0−∞ [2, 9]: 3020 (72.8) ng·h/mL
Apparent hepatic clearance [2, 9]: 25.8 (43.3) L/h
Cmax [2, 9]: 66.1 (82.8) ng/mL
Half-life [2, 9]: 13 (70.1) h
AUC0−∞ [2, 10]: 2750 (55.0) ng·h/mL
Apparent hepatic clearance [2, 10]: 26.2 (33.5) L/h
Cmax [2, 10]: 39.4 (56.0) ng/mL
Half-life [2, 10]: 19.4 (72.7) h
AUC0−∞ [2, 11]: 3240 (74.7) ng·h/mL
Apparent hepatic clearance [2, 11]: 23.7 (52.1) L/h
Cmax [2, 11]: 48.8 (83.0) ng/mL
Half-life [2, 11]: 17.5 (62.5) h
AUC0−∞ [3, 12]: 3260 (26) ng·h/mL
Cmax [3, 12]: 55.7 (26) ng/mL
Half-life [3, 12]: 35.3 (16) h
Structure (SMILES): CCN1CCN(Cc2ccc(Nc3ncc(F)c(-c4cc(F)c5nc(CO)n(C(C)C)c5c4)n3)nc2)CC1 [M20]

Reference: PMC7499187 (CPT: Pharmacometrics & Systems Pharmacology, 2020)
